Assay results collected from several papers.
Observed: cell growth or viability

With `CCCCCCCCCC(=O)N[C@@H](Cc1c[nH]c2ccccc12)C(=O)N[C@H](CC(N)=O)C(=O)N[C@@H](CC(=O)O)C(=O)N[C@@H]1C(=O)NCC(=O)N[C@@H](CCCNC(=O)CCC(=O)N2Cc3ccccc3-c3c(nnn3CCC[C@H](NC(=O)CCCCC[N+]3=C(C=CC4=CC(=CC=C5N(C)c6ccccc6C5(C)C)CCC4)C(C)(C)c4ccccc43)C(=O)NCCCCNC(=O)CCC(=O)N3Cc4ccccc4-c4c(nnn4CCOCCOCCOCCNC(=O)CN4CCN(CC(=O)NCCNC(=O)c5cccc(O)c5O)CCN(CC(=O)NCCNC(=O)c5cccc(O)c5O)CCN(CC(=O)NCCNC(=O)c5cccc(O)c5O)CC4)-c4ccccc43)-c3ccccc32)C(=O)N[C@@H](CC(=O)O)C(=O)N[C@H](C)C(=O)N[C@@H](CC(=O)O)C(=O)NCC(=O)N[C@H](CO)C(=O)N[C@@H]([C@H](C)CC(=O)O)C(=O)N[C@@H](CC(=O)c2ccccc2N)C(=O)O[C@@H]1C` the Kb was greater than 64000 nM (KB 3-1; WST-1).
For `COc1cc2c(Nc3ccc(Br)cc3F)ncnc2cc1OCC1CCN(C)CC1`, the GI50 was 5910 nM (BT-474; ATP luminescence; 72 h).
For `CC(=O)Nc1cccc(-n2c(=O)n(C3CC3)c(=O)c3c(Nc4ccc(I)cc4F)n(C)c(=O)c(C)c32)c1`, the viability was 74.2% (Calu-6; resazurin; 6.25 nM; 72 h).
`O=C(NO)c1ccc(CN(c2cnccn2)c2cnccn2)cc1` gave a GI50 of greater than 20000 nM (B16-F10).
`CC[C@]1(O)C[C@H]2CN(CCc3c([nH]c4ccccc34)[C@@](C(=O)OC)(c3cc4c(cc3OC)N(C=O)[C@H]3[C@@](O)(C(=O)OC)[C@H](OC(C)=O)[C@]5(CC)C=CCN6CC[C@]43[C@@H]65)C2)C1` gave an IC50 of 11.2 nM (MB002; 7 days).
`CC(=NN=c1[nH]c(C)cs1)c1c(O)c2ccccc2oc1=O` gave an IC50 of greater than 100000 nM (human Skin fibroblast; MTT; 48 h).
The IC50 of `COc1c(C)cnc(Cn2cnc3c(Cl)nc(N)nc32)c1C` is reported as 97.4 nM (MB002; 7 days).
With `CC(C)C[C@H](NC(=O)[C@H](Cc1ccccc1)NC(=O)c1cnccn1)B(O)O` the IC50 was 12 nM (SW948; ATP luminescence).
`O=C(NC[C@H](O)CO)c1ccncc1Nc1ccc(I)cc1F` gave an IC50 of greater than 10000 nM (MB002; 7 days).
For `COc1cc(Nc2nccc(-c3cnn4nc(OC)ccc34)n2)cc(C(F)(F)F)c1`, the IC50 was 1100 nM (SK-LU-1; ATP luminescence).
The GI50 of `COc1ccc(-c2ccc(-c3ccc(C(=N)N)nc3)s2)cc1Cl` is reported as 1820 nM (SK-MEL-5; SRB).
`Nc1cc(C(F)(F)F)c(-c2cc(N3CCOCC3)nc(N3CCOCC3)n2)cn1` gave an IC50 of 172 nM (MB002; 7 days).
